In ChEMBL document CHEMBL1156462, “Seco-pregnane steroids target the subgenomic RNA of alphavirus-like RNA viruses” (Proc Natl Acad Sci U S A, 2007):
Activity calls are given as the source filed them. No cut-off for these calls is given here.

Key:
Tobacco mosaic virus [1] = experiment: Inhibition of TMV U1 replication in tobacco BY2 protoplast at 50 nM by local lesion assay using Chenopodium quinoa leaves; assay type: functional, organism-based
Procedure, shortened: (§1)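 TMV premixed with compound at a range of concentrations used to inoculate tobacco BY-2 protoplasts; virus multiplication then assayed by counting local lesions on the local lesion host Chenopodium quinoa.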

Reovirus sp. = experiment: Antiviral activity against Reovirus in CIK cells assessed as inhibition of virus-induced cytopathogenicity; assay type: functional, organism-based
Procedure, shortened: (§2)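 Cells seeded at 2 × 10⁵ per well 24 h before use (BHK-21 for GETV, H9 for HIV, CIK for Reovirus, 983A for adenovirus, Veto for measles virus). Infected at a dose giving 100% cytopathic effect at 3 dpi; virus premixed with compound at final 100, 50, 10, 3, 2, 1.5, 1, 0 nM. Infected and uninfected untreated controls on each plate.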

Sindbis virus [2] = experiment: Reduction of Sindbis virus infection-induced mortality rate in newborn BALB/c mouse assessed as long term survivors at 50 mg/kg; assay type: functional
Procedure, shortened: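 Newborn BALB/c mice, 2–3 days old, ≈2 g, were inoculated intracerebrally with 20 μl medium holding 100 × LD50 SINV. Compound (20 μl, 5, 50 or 100 mg/kg BW) was mixed into the inoculum. There were 11 mice per group, counted at 3–7 days. Virus-alone and compound-alone controls were included.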

[3] = Growth inhibition of hamster BHK21 cells at 100 nM after 48 hrs; assay type: cell-based, Mesocricetus auratus; conditions: bhk-21, 48 h, 0.1 µM
Procedure, shortened: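 BHK-21 cells mock-infected and incubated with 100 nM compound for 48 h; cell morphology and growth examined by light microscopy.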

Sindbis virus [4] = experiment: Reduction of Sindbis virus infection-induced mortality rate in newborn BALB/c mouse assessed as mouse survival at 100 mg/kg administered 4 hrs before viral infection; assay type: functional, organism-based; design: dose 100 mg/kg
Procedure, shortened: (§3)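 Newborn BALB/c mice (2–3 days old, ≈2 g), 11 per group, given 20 μl compound at 100 mg/kg BW 1 or 4 h before intracerebral inoculation with 20 μl medium containing 100 × LD₅₀ SINV. Survivors counted at 3, 4, 5, 6 and 7 days after inoculation.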

Sindbis virus [5] = experiment: Decrease in 26S sgRNA level in Sindbis virus XJ160 infected BHK21 cells after 24 hrs postinfection; assay type: functional, organism-based; conditions: BHK-21
Sindbis virus [6] = experiment: Reduction of Sindbis virus infection-induced mortality rate in newborn BALB/c mouse assessed as survivors at 100 mg/kg administered 1 hr before infection after 7 days; assay type: functional
Procedure, shortened: (§4)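 Newborn BALB/c mice, 2–3 days old, ≈2 g, received 20 μl compound at 100 mg/kg BW 1 or 4 h before intracerebral inoculation with 20 μl containing 100 × LD50 SINV. There were 11 mice per group, with survivors counted at 3, 4, 5, 6 and 7 days.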

Tobacco mosaic virus [7] = experiment: Inhibition of TMV U1 multiplication in tobacco BY2 protoplast at 40 nM assessed as local lesion size on Chenopodium quinoa leaves by local lesion assay; assay type: functional
[8] = test system: Human immunodeficiency virus; experiment: Antiviral activity against HIV in human H9 cells assessed as inhibition of virus-induced cytopathogenicity; assay type: functional, organism-based; conditions: Human immunodeficiency virus 1, H9; procedure, shortened: as §2
Sindbis virus [9] = experiment: Reduction of Sindbis virus infection-induced mortality rate in newborn BALB/c mouse assessed as mouse survival at 100 mg/kg administered 1 hr before viral infection; assay type: functional, organism-based; design: dose 100 mg/kg; procedure, shortened: as §3
Tobacco mosaic virus [10] = experiment: Inhibition of TMV U1 multiplication in tobacco BY2 protoplast at 30 nM assessed as local lesion size on Chenopodium quinoa leaves by local lesion assay; assay type: functional
Tobacco mosaic virus [11] = experiment: Inhibition of TMV U1 multiplication in tobacco BY2 protoplast at 50 nM assessed as inhibition of local lesions on Chenopodium quinoa leaves by local lesion assay after 3 days postinfection; assay type: functional; conditions: U1, 72 h; procedure, shortened: as §1
Sindbis virus [12] = experiment: Decrease in 26S sgRNA level in Sindbis virus XJ160 infected BHK21 cells after 3 hrs postinfection; assay type: functional, organism-based; conditions: BHK-21
Procedure, shortened: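 BHK-21 cells infected with SINV XJ-160 premixed with compound at MOI 10 in quadruplicate. Viral RNAs quantified at 3 hpi by Northern blot, with β-actin RNA as loading comparison.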

[13] = test system: Eastern equine encephalitis virus; experiment: Antiviral activity against Eastern equine encephalitis virus in BHK21 cells assessed as inhibition of virus-induced cytopathogenicity; assay type: functional, organism-based; conditions: BHK-21
Tobacco mosaic virus [14] = experiment: Inhibition of TMV U1 multiplication in tobacco BY2 protoplast at 10 nM assessed as inhibition of local lesions on Chenopodium quinoa leaves by local lesion assay after 3 days postinfection; assay type: functional; conditions: U1, 72 h; procedure, shortened: as §1
Tobacco mosaic virus [15] = experiment: Inhibition of TMV U1 multiplication in tobacco BY2 protoplast at 20 nM assessed as inhibition of local lesions on Chenopodium quinoa leaves by local lesion assay after 3 days postinfection; assay type: functional; conditions: U1, 72 h; procedure, shortened: as §1
Sindbis virus [16] = experiment: Decrease in Sindbis virus XJ160 accumulation in BHK21 cells […] by ELISA; assay type: functional, organism-based; conditions: XJ160, BHK-21
Procedure, shortened: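 BHK-21 cells inoculated with SINV XJ-160 premixed with compound (MOI 0.01, 15-min pretreatment, 1-h adsorption). Virus accumulation measured by ELISA as blank-subtracted OD₄₅₀, averaged over nine repeats per concentration.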

Tobacco mosaic virus [17] = experiment: Reduction of coat protein level in TMV U1 infected tobacco BY2 protoplast by ELISA; assay type: functional, organism-based
Procedure, shortened: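 BY-2 protoplasts inoculated with TMV pretreated with a range of compound concentrations; coat protein measured by ELISA, three repeats per concentration, mean ± SD.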

Tobacco mosaic virus [18] = experiment: Inhibition of TMV U1 multiplication in tobacco BY2 protoplast at 50 nM assessed as local lesion size on Chenopodium quinoa leaves by local lesion assay; assay type: functional
Influenza A virus = experiment: Antiviral activity against influenza A virus in Madin-Darby kidney cells assessed as inhibition of virus-induced cytopathogenicity; assay type: functional, organism-based
Procedure, shortened: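 Influenza A virus was tested on Madin–Darby canine kidney cells seeded at 2 × 10⁵ per well 24 h before use. Infection used the dose causing 100% CPE at 3 dpi. Compound was premixed with virus at final 100–0 nM (8 levels). Uninfected and virus-only controls were included per plate. Read-out was 50% inhibition of cytopathogenicity.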

[19] = Selectivity index, ratio of CC50 for BHK21 cells to EC50 for Sindbis virus; assay type: toxicity, cell-based, BHK-21; conditions: hamster, read-out: Ratio CC50/EC50
Procedure, shortened: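 SINV XJ-160 at 2 × 10⁵ pfu/ml was premixed with compound for 15 min. It was then adsorbed 1 h to BHK-21 cells, MOI 0.01, in quadruplicate. Cells were washed and kept in DMEM/5% FBS at 37°C. CC50 was 50% inhibition of uninfected BHK-21 proliferation. Index = CC50/EC50.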

[20] = Cytotoxicity against hamster BHK21 cells; assay type: cell-based, Mesocricetus auratus, BHK-21
unidentified adenovirus = experiment: Antiviral activity against adenovirus in 983A cells assessed as inhibition of virus-induced cytopathogenicity; assay type: functional, organism-based; procedure, shortened: as §2
Tobacco mosaic virus [21] = experiment: Inhibition of TMV U1 multiplication in tobacco BY2 protoplast at 30 nM assessed as inhibition of local lesions on Chenopodium quinoa leaves by local lesion assay after 3 days postinfection; assay type: functional; conditions: U1, 72 h; procedure, shortened: as §1
Hepatitis C virus = experiment: Antiviral activity against HCV in human H9 cells assessed as inhibition of virus-induced cytopathogenicity; assay type: functional, organism-based, Hepacivirus hominis
Sindbis virus [22] = experiment: Reduction of Sindbis virus infection-induced mortality rate in newborn BALB/c mouse assessed as survivors at 100 mg/kg administered 4 hrs before infection after 7 days; assay type: functional; procedure, shortened: as §4

For `CO[C@@H]1C[C@H](O[C@H]2CC[C@@]3(C)C(=CC[C@H]4C(=O)OC5CO[C@]6(C)OC=C(CC[C@@H]43)[C@H]56)C2)O[C@H](C)[C@H]1O[C@H]1C[C@H](O)[C@H](O[C@@H]2C[C@@H](OC)[C@H](O[C@@H]3O[C@H](CO)[C@@H](O[C@@H]4O[C@H](CO)[C@@H](O)[C@H](O)[C@H]4O)[C@H](O)[C@H]3O)[C@@H](C)O2)[C@@H](C)O1` (stereo partly specified) [PANICULATUMOSIDE C], the Activity (Tobacco mosaic virus [1]) was “Active”, the EC50 (Reovirus sp.) was > 25 µM and the Activity (Sindbis virus [2]) was 54%. The Activity [3] was “Non-toxic”, the Activity (Sindbis virus [4]) was “Toxic” and the Activity (Sindbis virus [5]) was “Active”. For the same compound, the Activity (Sindbis virus [6]) was 100%, the Activity (Tobacco mosaic virus [7]) was 1 mm and the EC50 [8] was > 25 µM. The Activity (Sindbis virus [9]) was “Toxic”, the Activity (Tobacco mosaic virus [10]) was 1.1 mm and the inhibition at 0.05 µM (Tobacco mosaic virus [11]) was 100%. For the same compound, the Activity (Sindbis virus [12]) was “Dose-dependent effect”, the EC50 [13] was 0.002 µM and the inhibition at 0.01 µM (Tobacco mosaic virus [14]) was 19%. The inhibition at 0.02 µM (Tobacco mosaic virus [15]) was 40%, the EC50 (Sindbis virus [16]) was 0.0015 µM and the Activity (Tobacco mosaic virus [17]) was “Dose-dependent effect”. The Activity (Tobacco mosaic virus [18]) was 0 mm, the EC50 (Influenza A virus) was > 20 µM and the selectivity ratio [19] was 11000. The CC50 [20] was 16.5 µM, the EC50 (unidentified adenovirus) was > 25 µM and the inhibition at 0.03 µM (Tobacco mosaic virus [21]) was 72%. The EC50 (Hepatitis C virus) was > 25 µM and the Activity (Sindbis virus [22]) was 30%.
